Hits are enriched below; roughly 4.9% of the tested compounds scored in any of these assays.
STAT1 act: increases IFN-gamma driven STAT1 reporter signal; NIH 3T3 STAT1-luciferase reporter, luminescence; 100% = IFN-gamma alone, no compound; activation (% of control), % at 5.5 µM; 2.6% of 200,000 active; AID 932;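 active = activation above the screen-wide mean activation plus 3 SD, cut at about 130% in these data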;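 note: raw ratio to IFN-gamma control signal so 100% means no change and 0% no light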
STAT3 act: STAT3 signaling activation. U3A cells, IL-6 STAT3-luciferase reporter, luminescence; 100% = signal with IL-6 EC80 alone. activation (% of control), % at 5.6 µM. 0.91% of 190,000 active. AID 871;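 active = activation above the screen-wide mean of compound activation plus 3 SD, cut at about 130% in these data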;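 note: 0% = background luminescence of wells with medium and substrate only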
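Test system: human U3A cells carrying STAT3-luciferase construct; control set: IL-6-only wells as 100% reference; timing: compound pre-incubation 1 h before IL-6, then 6 h stimulation at 37 °C; also added: IL-6 stimulus at 33 ng/mL final; evaluation: % activation versus median of IL-6-stimulated wells; detection: reporter luminescence signal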
STAT3 inh-1: STAT3 signaling inhibition; AID 862; inhibition, % at 5.5 µM; U3A cells, IL-6 STAT3-luciferase reporter, luminescence; host cell line lacks STAT1; 0.89% of 190,000 active;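 active = inhibition above the mean inhibition across all screened compounds plus 3 SD, cut at about 44% in these data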;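 note: 0% = DMSO only wells and 100% = 100 µM nifuroxazide control wells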
STAT1 inh: inhibitors of IFN-gamma induced STAT1 signaling | NIH 3T3 STAT1-luciferase reporter, luminescence | 0.35% of 200,000 active | inhibition, % at 5.5 µM | AID 920;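 active = inhibition above a set limit, the mean inhibition across all tested compounds plus 3 SD, cut at about 34% in these data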;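 note: 0% = IFN-gamma with DMSO and 100% = IFN-gamma with 300 µM nifuroxazide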
APP 5'UTR act: APP 5'UTR luciferase reporter activation; 1% of 190,000 active; activation, % at 2 µM; SH-SY5Y APP 5'UTR luciferase reporter, luminescence; zero percent = DMSO vehicle wells;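 active = activation above a set limit, based on mean plus 3 SD of controls, cut at about 140% in these data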
NF-kB neuron act: NF-kB expression increase, human neuronal cells | AID 1239 | 1.6% of 190,000 active | fold change at 12.5 µM | NF-kB reporter expression; stronger effect = higher value; in the data active = fold change above about 3.3
STAT3 inh-2: STAT3 inhibition, confirmation assay; shares compounds with STAT3 inh-1; U3A cells, IL-6 STAT3 luciferase reporter, luminescence; cell line lacks STAT1; inhibition, % at 5.7 µM; 45% of 1,200 active;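 active = inhibition above the hit cutoff computed for the primary STAT3 screen, cut at about 44% in these data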;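 note: 0% = IL-6 plus DMSO and 100% = IL-6 plus nifuroxazide control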
NFkB inh STAT3ct: NF-kappaB inhibition in STAT3 inhibitor counter-screen; shares compounds with STAT3 inh-1; HEK293T NF-kB luciferase reporter, TNF-alpha induced; inhibition, % at 5.7 µM; 36% of 1,200 active; AID 1308;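 active = inhibition above the mean of solvent-only control wells plus 3 SD, cutoff set per campaign, cut at about 13% in these data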;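 note: 0% = TNF-alpha with DMSO and 100% = TNF-alpha with MG high control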
STAT1 inh STAT3c: STAT1 inhibition in STAT3 inhibitor counter-screen | AID 1317 | NIH 3T3 STAT1-luciferase reporter, IFN-gamma induced, luminescence | inhibition, % at 5.7 µM | shares compounds with STAT3 inh-1 | 27% of 1,200 active;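 active = inhibition above the mean plus 3 SD of solvent-only control wells, limit set per screening run, cut at about 16% in these data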;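 note: 0% = DMSO with IFN-gamma and 100% = nifuroxazide control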
Starred values were filed as active, the others as inactive; / = not tested or not shown.

SMILES	STAT1 act	STAT3 act	STAT3 inh-1	STAT1 inh	APP 5'UTR act	NF-kB neuron act	others
CN(C)C(=O)Oc1ccc(-c2cn3cc(Cl)ccc3n2)cc1	141*	66	42	-47	167*	6.8*
CCN1CCN(c2nc3ccccc3s2)CC1	128	87	18	-31	61	4.7*
COC(=O)C(O)(c1ccc(NC(=O)NC2CCCCC2)cc1)C(F)(F)F (stereo not given)	144*	113	-10	-49	35	1.2
C[C@@H]1O[C@@H](O[C@H]2C[C@@H](O)[C@]3(CO)[C@H]4[C@H](O)C[C@]5(C)[C@@H](C6COC(=O)C6)CC[C@]5(O)[C@@H]4CC[C@]3(O)C2)[C@H](O)[C@H](O)[C@H]1O (stereo not given in full)	91	53	56*	10	-93	1.2	STAT3 inh-2=32;NFkB inh STAT3ct=-26;STAT1 inh STAT3c=-4
CC1(C)CN=C(Nc2nc3ccccc3s2)S1	136*	126	-28	-39	126	4.7*
CC(=O)Nc1cc(C(=O)N2CCC3(CC2)OCCO3)ccc1Sc1ccc(F)cc1	93	103	0	8	-1	1.1
CC(=O)Nc1ccccc1C(=O)OCC(=O)c1ccccc1Cl	120	92	12	-23	47	1.8
CCOC(=O)c1c(-n2c(C)cc(C=C3C(=O)NC(=S)NC3=O)c2C)sc2c1CCCC2	94	113	-4	0	0	5.6*
CC1CCN(CC(=O)c2ccc3c(c2)OCCO3)CC1	139*	112	-7	-44	146*	1.1
Clc1ccc(COC(Cn2ccnc2)c2ccc(Cl)cc2Cl)c(Cl)c1 (stereo not given)	92	93	10	9	3	0.9
Cc1cccc(OP(=O)(Oc2ccccc2)OC(c2ccccc2)C(F)(F)F)c1 (stereo not given)	99	102	2	2	17	0.83
CN(C)c1ccc(/C=C/c2cc[n+](C)c3ccccc23)cc1	74	43	72*	26	5	0.94
Cc1nc(Cl)sc1C(=O)Nc1ccc2ccccc2c1	134*	79	26	-38	94	5.5*
CN(C)C(=O)Oc1cccc(-c2cn3cc(Cl)ccc3n2)c1	122	97	4	-25	46	1.1
CN(C)C(=O)Oc1ccc(-c2cn3cc(C(F)(F)F)ccc3n2)cc1	138*	79	28	-43	31	2.2
CC(C(=O)c1c[nH]c2ccccc12)N1CCc2ccccc2C1 (stereo not given)	113	134*	-37	-14	4	0.93
COC(=O)C(O)(c1ccc(NC(=S)NC(=O)c2ccc(Cl)cc2Cl)cc1)C(F)(F)F (stereo not given)	102	105	-6	-2	15	1.4
C#CCN(C)C(C)Cc1ccccc1 (stereo not given)	96	100	3	5	9	1.1
CCN1/C(=C\C=C\C2=[N+](CC)c3ccccc3C2(C)C)C(C)(C)c2ccccc21	40	16	100*	56*	-93	0.17
CCN(CC)P(=O)(NC(=O)c1cccn1C)N(CC)CC	103	102	0	-5	18	1.1
CN(Cc1c[nH]c2ccccc12)C1CCCCC1	90	120	-12	11	4	1.2
c1ccc(-c2ccc(-c3n(-c4ccccn4)c4ccccc4[n+]3-c3ccccn3)cc2)cc1	96	108	-1	4	5	0.88
COc1ccccc1Cn1c(SCC(=O)C(C)(C)C)nc2cc(C(=O)N3CCC4(CC3)OCCO4)ccc2c1=O	106	115	-3	-7	10	0.52
c1ccc2c(CNC3CCCCC3)c[nH]c2c1	97	137*	-48	3	0	1.1
CCC(=NCCc1c[nH]c2ccccc12)c1c(O)n(-c2ccc(C)cc2)c(=O)[nH]c1=O	95	103	-3	6	1	1.1
SMILES	STAT1 act	STAT3 act	STAT3 inh-1	STAT1 inh	APP 5'UTR act	NF-kB neuron act	others
O=C1C=Cc2ccccc2C1=O	91	141*	-44	9	-8	0.9
Cc1nn(Cc2ccc(Cl)cc2Cl)c(Cl)c1C(=O)O	105	101	0	-8	-6	0.92
Cc1ccc2nc(N3CCC(C(=O)N4CCC5(CC4)OCCO5)CC3)sc2c1	114	100	5	-15	27	1.5
O=C(C1CCN(c2nc3ccc(Br)cc3s2)CC1)N1CCC2(CC1)OCCO2	108	47	63*	-9	36	0.83	STAT3 inh-2=66*;NFkB inh STAT3ct=13;STAT1 inh STAT3c=-18
CCn1nc(/C=C/c2ccccc2)nc2c(=O)n(C)c(=O)nc1-2	19	39	74*	86*	41	0.24
O=C(CCS(=O)(=O)c1ccc(Br)cc1)N1CCC2(CC1)OCCO2	56	94	14	48*	16	1.2
CCN1CCN(Cc2ccc(OC(F)(F)F)cc2)CC1	98	98	7	3	12	1.1
CC(=O)Nc1ccccc1C(=O)OCc1ccccc1F	145*	101	4	-54	3	0.99
CN1Cc2cccnc2N(C)Cc2cc(Cl)ccc21	94	96	7	6	-5	1.2
Cc1cc(Oc2ccc(C(F)(F)F)cc2[N+](=O)[O-])c2c3c(c(=O)oc2c1)CCCC3	102	112	-11	-2	7	1
CN(C)C(=O)Oc1ccc(-c2nnco2)cc1	110	104	4	-11	/	1.1
N=c1c2c(n(Cc3ccc(Cl)cc3Cl)c3c1CCC3)CCCC2	77	61	51*	25	-2	0.61
COc1cccc(N2C(=O)NC(=O)/C(=C/c3ccc4c(c3)Cc3ccccc3-4)C2=O)c1	131*	101	10	-35	11	1.1
CCCCCCOc1ccc(CN2CCN(CC)CC2)cc1	105	109	-5	-5	145*	1.1
Cc1ccc(-n2c(O)c(C=NCCC3=CCCCC3)c(=O)[nH]c2=O)cc1	104	77	30	-6	-10	1.6
CN1CCC2(CC1)C(C#N)=C(N)NC(S)=C2C#N	110	101	1	-12	3	1.4
CC(C)COP(=O)(OCC(C)C)C(O)c1cccnc1 (stereo not given)	106	104	-6	-6	-1	1.1
COc1ccc(C(=O)c2nc3ccccc3n2C(C)C)cc1	94	98	5	4	2	1.1
